Data from ChEMBL document CHEMBL1138266, “Design, synthesis, and biological evaluation of a 1alpha,25-dihydroxy-19-norvitamin D3 analogue with a frozen A-ring conformation” (J Med Chem, 2007).
Active and inactive are the calls of the source. No cut-off for these calls is given here.

Key:
Mus musculus [1] = assay: Increase in serum calcium in vitamin D deficient CD1 mouse at 5.4 […], ip after 24 hrs; format: functional, organism-based
Outline: (§1)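 Female CD-1 mice, 6 weeks old on arrival, were fed a purified vitamin D-deficient diet for 17 weeks (n=3/group). They got a single intraperitoneal injection in 95:5 propylene glycol/ethanol vehicle. Blood was drawn predose and at multiple later times. Serum was diluted in 0.1% lanthanum chloride and calcium read by atomic absorption, reported as change from baseline.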

Mus musculus [2] = assay: Increase in serum calcium in vitamin D deficient CD1 mouse at 181.5 […], ip after 24 hrs; format: functional, organism-based; outline: as §1
Vitamin D3 receptor [3] = biological target: T1, Vitamin D3 receptor (Rattus norvegicus, UniProt P13053); assay: (§2) Activity at VDR in rat osteosarcoma cells assessed as 24-hydroxylase transcription by reporter gene assay; format: cell-based
T1 sequence (P13053 whole entry): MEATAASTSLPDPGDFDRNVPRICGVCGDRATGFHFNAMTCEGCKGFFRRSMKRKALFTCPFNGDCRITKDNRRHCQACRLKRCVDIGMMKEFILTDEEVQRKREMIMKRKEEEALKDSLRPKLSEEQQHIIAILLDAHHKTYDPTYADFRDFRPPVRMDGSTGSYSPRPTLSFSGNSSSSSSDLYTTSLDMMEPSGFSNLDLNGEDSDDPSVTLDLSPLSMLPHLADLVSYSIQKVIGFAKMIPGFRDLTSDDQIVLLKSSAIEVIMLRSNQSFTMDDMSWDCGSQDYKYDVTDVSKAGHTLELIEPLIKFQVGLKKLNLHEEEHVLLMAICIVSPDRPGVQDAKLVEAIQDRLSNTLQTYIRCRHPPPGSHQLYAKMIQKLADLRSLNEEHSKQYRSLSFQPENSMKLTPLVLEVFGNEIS
Outline: (§3)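 Rat osteosarcoma cells stably carrying a 24-hydroxylase gene reporter plasmid, read as luciferase activity.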

Vitamin D3 receptor [4] = biological target: T1, Vitamin D3 receptor; assay: Displacement of 1-alpha,25-dihydroxyvitamin from rat recombinant VDR
Outline: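 Competitive binding against radiolabeled 1α,25-(OH)2D3 at 1 nM. Run in duplicate on two separate occasions.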

HL-60 [5] = assay: Ratio of ED50 for drug to 1-alpha,25-dihydroxyvitamin for HL60 cells differentiation by NBT reduction assay; format: functional, Homo sapiens
Outline: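 Human HL-60 promyelocytes induced toward monocytic differentiation; maturation scored as percentage of cells reducing nitro blue tetrazolium. […] Experiment repeated in duplicate two times.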

HL-60 [6] = assay: Induction of differention of human HL60 cells into monocytes by NBT reduction assay; format: functional, cell-based
Mus musculus [7] = assay: Increase in serum calcium in vitamin D sufficient CD1 mouse at 150 ug/kg, ip; format: functional, organism-based
Outline: (§4)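 Female CD-1 mice, 6-7 weeks old, were group-housed on a purified diet with 0.47% calcium and acclimated 5-7 days. Each got a single dose (n=5-6/group). Serum calcium was measured by atomic absorption after 0.1% lanthanum chloride dilution. Analysis was one-way ANOVA with pairwise comparisons.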

[8] = biological target: T2, Vitamin D3 receptor (Rattus norvegicus) (UniProt P13053); assay: as §2; format: cell-based; outline: as §3
T2 sequence (whole entry): T1 sequence (P13053 whole entry)

Mus musculus [9] = assay: Increase in serum calcium in vitamin D sufficient CD1 mouse at 50 ug/kg, ip; format: functional, organism-based; outline: as §4
Mus musculus [10] = assay: Increase in serum calcium in vitamin D sufficient CD1 mouse at 33.3 ug/kg, po; format: functional, organism-based; outline: as §4
Mus musculus [11] = assay: Increase in serum calcium in vitamin D sufficient CD1 mouse at 150 ug/kg, po; format: functional, organism-based; outline: as §4
Mus musculus [12] = assay: Increase in serum calcium in vitamin D sufficient CD1 mouse at 33.3 ug/kg, ip; format: functional, organism-based; outline: as §4

EC50 (Vitamin D3 receptor [3])	Ki (Vitamin D3 receptor [4])	EC50 (HL-60 [6])	Activity [8]	Structure (SMILES)	Activity (Mus musculus [1])	Activity (Mus musculus [2])	Ratio ED50 (HL-60 [5])	Activity (Mus musculus [7])	Activity (Mus musculus [9])	Activity (Mus musculus [10])	Activity (Mus musculus [11])	Activity (Mus musculus [12])
–	–	–	–	C=C1/C(=C\C=C2/CCC[C@]3(C)[C@@H]([C@H](C)CCCC(C)(C)O)CC[C@@H]23)C[C@@H](O)C[C@@H]1O	Active	Active	–	–	–	–	–	–
100 nM	30 nM	100 nM	–	C[C@H](CCCC(C)(C)O)C1CC[C@H]2/C(=C/C=C3/C[C@@H](O)C4=CCCO[C@@H]4C3)CCC[C@]12C (some centres not stated)	–	–	>100	–	–	–	–	–
–	10000 nM	1000 nM	inactive	C[C@H](CCCC(C)(C)O)C1CC[C@H]2/C(=C/C=C3\C[C@@H](O)C4=CCCO[C@@H]4C3)CCC[C@]12C (some centres not stated)	Active	Active	>1000	Active	Active	Active	Active	Active
